From ChEMBL document CHEMBL1137665, “Antistaphylococcal activity of CG400549, a new experimental FabI inhibitor, compared with that of other agents” (2007)

Tests used:
[1] = test system: Staphylococcus aureus; experiment: Antimicrobial activity against panton-valentine leukocidin-positive community-acquired methicillin-resistant Staphylococcus aureus 490 after 22 passages by multi-step resistance selection technique; type: functional
Procedure, shortened: (§1)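 Multistep selection: 10 S. aureus strains (8 MRSA incl. two VRSA, two VISA; 2 MSSA) serially passaged daily at subinhibitory concentrations of each antimicrobial; MICs of mutants retested and compared with parent; clone identity versus parent confirmed by pulsed-field gel electrophoresis at study end.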

[2] = test system: Staphylococcus aureus; experiment: Antimicrobial activity against methicillin-susceptible Staphylococcus aureus by agar dilution CLSI method; type: functional
Procedure, shortened: (§2)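 CLSI agar dilution MIC against S. aureus clinical isolates. Calcium was added to the medium for daptomycin testing. Vancomycin plates were read after a full 24-h incubation.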

[3] = test system: Staphylococcus aureus; experiment: Antimicrobial activity against panton-valentine leukocidin-negative community-acquired methicillin-resistant Staphylococcus aureus 481 after 37 passages with Linezolid measured after 10 antibiotic-free subculture by multi-step resistance selection technique; type: functional
Procedure, shortened: (§3)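 Mutants from multistep daily serial passage in subinhibitory drug were then subcultured daily 10 times on antibiotic-free medium. MIC was redetermined after these subcultures to assess stability. Clone identity was checked by pulsed-field gel electrophoresis.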

[4] = test system: Staphylococcus aureus; experiment: Antimicrobial activity against methicillin-resistant vancomycin-intermediate Staphylococcus aureus 555 after single-step resistance selection by agar dilution CLSI method; type: functional
Procedure, shortened: (§4)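 Single-step selection on drug-containing agar across 10 strains (2 MSSA, 8 MRSA, including VRSA and VISA). Colonies arising on confluent background growth were retested by CLSI agar dilution MIC. Resistance was defined as an MIC more than 4× the parent MIC.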

[5] = test system: Staphylococcus aureus; experiment: Antimicrobial activity against methicillin and vancomycin-resistant Staphylococcus aureus 509 after single-step resistance selection by agar dilution CLSI method; type: functional; procedure, shortened: as §4
[6] = test system: Staphylococcus aureus; experiment: Antimicrobial activity against vancomycin-resistant Staphylococcus aureus 509 Michigan after 28 passages with Linezolid measured after 10 antibiotic-free subculture by multi-step resistance selection technique; type: functional
Procedure, shortened: (§5)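 Multistep-selected mutants (daily passage at subinhibitory drug levels) then subcultured 10 times daily on antibiotic-free medium; MIC redetermined afterwards and compared with the MIC recorded at the end of selection; clone identity to parent checked by pulsed-field gel electrophoresis.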

[7] = test system: Staphylococcus aureus; experiment: Antimicrobial activity against methicillin-susceptible Staphylococcus aureus 540 after 36 passages by multi-step resistance selection technique; type: functional
Procedure, shortened: (§6)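 Multistep selection by daily serial passage of each strain in subinhibitory drug concentrations for the stated number of passages. Mutant MIC was then determined. Identity of mutants and parents was confirmed by pulsed-field gel electrophoresis.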

[8] = test system: Staphylococcus aureus; experiment: Antimicrobial activity against methicillin-susceptible Staphylococcus aureus 543 after 15 passages with Linezolid measured after 10 antibiotic-free subculture by multi-step resistance selection technique; type: functional; procedure, shortened: as §3
[9] = test system: Staphylococcus aureus; experiment: Antimicrobial activity against methicillin-resistant vancomycin-intermediate Staphylococcus aureus 504 after single-step resistance selection by agar dilution CLSI method; type: functional; procedure, shortened: as §4
[10] = test system: Staphylococcus aureus; experiment: Antimicrobial activity against panton-valentine leukocidin-negative community-acquired methicillin-resistant Staphylococcus aureus 481 after 37 passages by multi-step resistance selection technique; type: functional; procedure, shortened: as §6
[11] = test system: Staphylococcus aureus; experiment: Antimicrobial activity against methicillin-susceptible Staphylococcus aureus 543 after single-step resistance selection by agar dilution CLSI method; type: functional; procedure, shortened: as §4
[12] = test system: Staphylococcus aureus; experiment: Antimicrobial activity against methicillin and vancomycin-resistant Staphylococcus aureus 510 after single-step resistance selection by agar dilution CLSI method; type: functional; procedure, shortened: as §4
[13] = test system: Staphylococcus aureus; experiment: Antimicrobial activity against methicillin-susceptible Staphylococcus aureus 540 after single-step resistance selection by agar dilution CLSI method; type: functional; procedure, shortened: as §4
[14] = test system: Staphylococcus aureus; experiment: Antimicrobial activity against vancomycin-resistant Staphylococcus aureus 510 Hershey after 50 passages by multi-step resistance selection technique; type: functional; procedure, shortened: as §1
[15] = test system: Staphylococcus aureus; experiment: Antimicrobial activity against methicillin-susceptible Staphylococcus aureus 540 after 36 passages with Linezolid measured after 10 antibiotic-free subculture by multi-step resistance selection technique; type: functional; procedure, shortened: as §3
[16] = test system: Staphylococcus aureus; experiment: Antimicrobial activity against methicillin-susceptible Staphylococcus aureus 543 after 15 passages by multi-step resistance selection technique; type: functional; procedure, shortened: as §6
[17] = test system: Staphylococcus aureus; experiment: Antimicrobial activity against panton-valentine leukocidin-positive community-acquired methicillin-resistant Staphylococcus aureus 490 after 22 passages with Linezolid measured after 10 antibiotic-free subculture by multi-step resistance selection technique; type: functional; procedure, shortened: as §5
[18] = test system: Staphylococcus aureus; experiment: Antimicrobial activity against methicillin-resistant Staphylococcus aureus 547 after single-step resistance selection by agar dilution CLSI method; type: functional; procedure, shortened: as §4
[19] = test system: Staphylococcus aureus; experiment: Antimicrobial activity against methicillin-resistant Staphylococcus aureus 547 after 48 passages by multi-step resistance selection technique; type: functional; procedure, shortened: as §6
[20] = test system: Staphylococcus aureus; experiment: Antimicrobial activity against methicillin-resistant Staphylococcus aureus 481 after single-step resistance selection by agar dilution CLSI method; type: functional; procedure, shortened: as §4
[21] = test system: Staphylococcus aureus; experiment: Antimicrobial activity against community-acquired vancomycin-intermediate Staphylococcus aureus 504 by agar dilution CLSI method; type: functional; procedure, shortened: as §2
[22] = test system: Staphylococcus aureus; experiment: Antimicrobial activity against methicillin-resistant Staphylococcus aureus 490 after single-step resistance selection by agar dilution CLSI method; type: functional; procedure, shortened: as §4
[23] = test system: Staphylococcus aureus; experiment: Antimicrobial activity against vancomycin-resistant Staphylococcus aureus 509 Michigan after 28 passages by multi-step resistance selection technique; type: functional; procedure, shortened: as §1
[24] = test system: Staphylococcus aureus; experiment: Antimicrobial activity against methicillin-resistant Staphylococcus aureus 547 after 48 passages with Linezolid measured after 10 antibiotic-free subculture by multi-step resistance selection technique; type: functional; procedure, shortened: as §3
[25] = test system: Staphylococcus aureus; experiment: Antimicrobial activity against methicillin-resistant Staphylococcus aureus by agar dilution CLSI method; type: functional; procedure, shortened: as §2
[26] = test system: Staphylococcus aureus; experiment: Antimicrobial activity against vancomycin-intermediate Staphylococcus aureus 504 after 22 passages with Linezolid measured after 10 times antibiotic-free subculture by multi-step resistance selection technique; type: functional; procedure, shortened: as §5
[27] = test system: Staphylococcus aureus; experiment: Antimicrobial activity against methicillin-resistant Staphylococcus aureus 525 after single-step resistance selection by agar dilution CLSI method; type: functional; procedure, shortened: as §4
[28] = test system: Staphylococcus aureus; experiment: Antimicrobial activity against vancomycin-intermediate Staphylococcus aureus 504 after 22 passages by multi-step resistance selection technique; type: functional
Procedure, shortened: (§7)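 Multistep selection: S. aureus strains (MSSA and MRSA, including VISA and VRSA) were passaged serially once daily in subinhibitory concentrations of each antimicrobial. Mutant and parent identities were confirmed by pulsed-field gel electrophoresis at the end of the study. Mutant MIC stability was checked after 10 daily subcultures on antibiotic-free media.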

[29] = test system: Staphylococcus aureus; experiment: Antimicrobial activity against vancomycin-intermediate Staphylococcus aureus 504 after 50 passages by multi-step resistance selection technique; type: functional; procedure, shortened: as §7
[30] = test system: Staphylococcus aureus; experiment: microbe, parasite or virus in culture; conditions: 481
[31] = test system: Staphylococcus aureus; experiment: Antimicrobial activity against vancomycin-resistant Staphylococcus aureus 510 Hershey by agar dilution CLSI method; type: functional
Procedure, shortened: (§8)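 Agar dilution MIC per CLSI methodology; calcium supplemented for daptomycin testing; vancomycin plates read after a full 24-h incubation.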

[32] = test system: Staphylococcus aureus; experiment: Antimicrobial activity against vancomycin-intermediate Staphylococcus aureus 555 Hershey after 14 passages with CG400549 measured after 10 antibiotic-free subculture by multi-step resistance selection technique; type: functional; procedure, shortened: as §5
[33] = test system: Staphylococcus aureus; experiment: Antimicrobial activity against vancomycin-intermediate Staphylococcus aureus 555 Hershey by agar dilution CLSI method; type: functional; procedure, shortened: as §8
[34] = test system: Staphylococcus aureus; experiment: Antimicrobial activity against vancomycin-resistant Staphylococcus aureus 509 Michigan after 20 passages with daptomycin measured after 10 antibiotic-free subculture by multi-step resistance selection technique; type: functional; procedure, shortened: as §5
[35] = test system: Staphylococcus aureus; experiment: Antimicrobial activity against panton-valentine leukocidin-positive community-acquired methicillin-resistant Staphylococcus aureus 490 after 50 passages by multi-step resistance selection technique
[36] = test system: Staphylococcus aureus; experiment: Antimicrobial activity against methicillin-susceptible Staphylococcus aureus 540 after 50 passages by multi-step resistance selection technique
[37] = test system: Staphylococcus aureus; experiment: Antimicrobial activity against vancomycin-resistant Staphylococcus aureus 509 Michigan after 14 passages with CG400549 measured after 10 antibiotic-free subculture by multi-step resistance selection technique; type: functional; procedure, shortened: as §5
[38] = test system: Staphylococcus aureus; experiment: microbe, parasite or virus in culture; conditions: 543
[39] = test system: Staphylococcus aureus; experiment: Antimicrobial activity against vancomycin-resistant Staphylococcus aureus 510 Hershey after 14 passages with CG400549 measured after 10 antibiotic-free subculture by multi-step resistance selection technique; type: functional; procedure, shortened: as §5
[40] = test system: Staphylococcus aureus; experiment: microbe, parasite or virus in culture; conditions: 547
[41] = test system: Staphylococcus aureus; experiment: microbe, parasite or virus in culture; conditions: 525
[42] = test system: Staphylococcus aureus; experiment: Antimicrobial activity against vancomycin-intermediate Staphylococcus aureus 555 Hershey after 50 passages by multi-step resistance selection technique; type: functional; procedure, shortened: as §1
[43] = test system: Staphylococcus aureus; experiment: Antimicrobial activity against vancomycin-resistant Staphylococcus aureus 509 Michigan by agar dilution CLSI method; type: functional; procedure, shortened: as §8

CC(=O)NC[C@H]1CN(c2ccc(N3CCOCC3)c(F)c2)C(=O)O1 [LINEZOLID]
0.5 µg/mL: MIC [4] | MIC [5] | MIC [9] | MIC [11] | MIC [12] | MIC [13] | MIC [18] | MIC [20] | MIC [22] | MIC [27]
8 µg/mL: MIC [26] | MIC [28]
32 µg/mL: MIC [1] | MIC [3] | MIC [6] | MIC [7] | MIC [8] | MIC [10] | MIC [16] | MIC [17] | MIC [19] | MIC [24]
16 µg/mL: MIC [14] | MIC [15] | MIC [23]
1 µg/mL: MIC50 [2] | MIC [21] | MIC50 [25]
2 µg/mL: MIC90 [2] | MIC90 [25]

CN[C@H](CC(C)C)C(=O)N[C@H]1C(=O)N[C@@H](CC(N)=O)C(=O)N[C@H]2C(=O)N[C@H]3C(=O)N[C@H](C(=O)N[C@H](C(=O)O)c4cc(O)cc(O)c4-c4cc3ccc4O)[C@H](O)c3ccc(c(Cl)c3)Oc3cc2cc(c3O[C@@H]2O[C@H](CO)[C@@H](O)[C@H](O)[C@H]2O[C@H]2C[C@](C)(N)[C@H](O)[C@H](C)O2)Oc2ccc(cc2Cl)[C@H]1O [VANCOMYCIN]
8 µg/mL: MIC [29] | MIC [30] | MIC [32] | MIC [33] | MIC [35] | MIC [36] | MIC [38] | MIC [40] | MIC [41] | MIC [42] | MIC [21] | MIC [26]
1 µg/mL: MIC50 [2] | MIC50 [25]
> 64 µg/mL: MIC [6] | MIC [43]
64 µg/mL: MIC [31]
2 µg/mL: MIC90 [2] | MIC90 [25]
16 µg/mL: MIC [37] | MIC [39]
32 µg/mL: MIC [34]
